Screening results (PubChem BioAssay)
SKN-1 block = blocks SKN-1 activity in C. elegans; C. elegans VP596 Pgst-4::GFP/RFP ratio, acrylamide-induced, 24 h; inhibition, % at 21.8 µM; 360,000 compounds, 0.49% hits; AID 624304;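 active = interference check ratio from 0.5 to 1.5 plus GFP to RFP signal ratio inhibition reaching or exceeding a fixed threshold, cut at about 30% in these data, passing the limit was not always enough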
NR2E3 ag-1 = agonists of human nuclear receptor NR2E3; inhibition of corepressor binding, % at 4.78 µM; GST-NR2E3/biotin-RetCOR TR-FRET, 1536-well; 320,000 compounds, 0.12% hits;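 active = percent inhibition above the cutoff of mean plus 3 SD of all tested compounds, set per screening campaign, cut at about 20% in these data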;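 also: 0% = DMSO wells and 100% = biotin wells as full block of FRET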
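Test system – NR2E3–RetCOR corepressor complex · Quantity – NR2E3 fusion 1.35 nM · Buffer or medium – Tris pH 7.5 · Incubation – Compound–protein incubation for 5 h at 4 °C · Technique – TR-FRET, Eu(K)-anti-GST donor, streptavidin-D2 acceptor, ex 340, em 617/671 nm · Evaluation – percent inhibition of 671/617 nm emission ratio versus biotin and DMSO controls · Plate – 1536-well format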
Rev-erbA mod = modulators of human Rev-erb alpha DNA binding; P20393; Rev-erbα–FITC-DNA binding, fluorescence polarization, 90 min; activity, % at 10 µM; 370,000 compounds, 0.79% hits;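 active = activity above about 14%, limit read from the data; passing the limit was not always enough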;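 also: 0% = DMSO wells with 35 nM protein and 100% = DMSO wells with 750 nM protein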
Target sequence (P20393 whole entry, looked up): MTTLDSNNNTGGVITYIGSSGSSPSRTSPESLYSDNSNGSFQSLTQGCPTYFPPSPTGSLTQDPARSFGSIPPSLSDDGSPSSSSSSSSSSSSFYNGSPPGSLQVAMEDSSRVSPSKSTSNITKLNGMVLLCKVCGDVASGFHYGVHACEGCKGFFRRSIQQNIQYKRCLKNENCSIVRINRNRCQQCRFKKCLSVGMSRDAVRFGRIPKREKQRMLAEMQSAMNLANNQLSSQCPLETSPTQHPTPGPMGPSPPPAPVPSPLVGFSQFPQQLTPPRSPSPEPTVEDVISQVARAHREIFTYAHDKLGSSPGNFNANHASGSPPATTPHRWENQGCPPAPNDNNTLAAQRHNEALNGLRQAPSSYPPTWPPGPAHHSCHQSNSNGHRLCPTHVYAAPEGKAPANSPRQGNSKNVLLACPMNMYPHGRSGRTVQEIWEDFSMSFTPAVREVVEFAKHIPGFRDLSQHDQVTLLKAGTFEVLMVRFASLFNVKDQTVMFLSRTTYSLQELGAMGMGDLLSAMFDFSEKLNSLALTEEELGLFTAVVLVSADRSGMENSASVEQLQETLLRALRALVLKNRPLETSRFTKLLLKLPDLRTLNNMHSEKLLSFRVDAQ
MT1-MMP act inh = MT1-MMP (human) activation inhibition; P50281; HT1080 RFP-PRO-GFP cells, GFP/RFP ratio fluorescence, overnight; percent of plate control window, DMSO zero; GFP/RFP ratio change, % at 20 µM; 360,000 compounds, 0.061% hits; AID 651647;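 active = GFP/RFP ratio change of at least 30% with cell ATP level not reduced by more than half and red fluorescence within 50% of control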
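Compound: 20 µM single dose, 1% DMSO / System: HT1080 RFP-PRO-GFP cells / Controls: DMSO and RFP-L50D-GFP cell wells / Read-out basis: GFP/RFP fluorescence ratio / Schedule: overnight compound exposure at 37 °C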
PG9 binder = binds the HIV-1 gp120 antibody PG9; TR-FRET gp120-PG9 antibody binding; inhibition, % at 6.7 µM; 360,000 compounds, 0.43% hits; AID 624416; in the data active = inhibition above about 8.5%
NR2E3 ag-2 = activates human NR2E3 receptor. CHO-S Gal4-NCOR/VP16-NR2E3 two-hybrid, luciferase. 360,000 compounds, 0.35% hits. Q9Y5X4. AID 602229. inhibition of corepressor binding, % at 3.98 µM;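 active = inhibition above the mean of all tested compounds plus 3 SD, cut at about 70% in these data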;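 also: 0% = DMSO with NR2E3 transfected cells and 100% = cells lacking NR2E3 construct; higher means lower luciferase signal from less NR2E3 corepressor binding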
PG9 binder conf = confirmation of small molecules binding HIV-1 gp120 antibody PG9. shares compounds with PG9 binder. TR-FRET PG9 antibody binding, biochemical. inhibition, % at 6.7 µM. 1,500 compounds, 90% hits. AID 651571; in the data active = inhibition above about 9%
PGV04 Ab binding = counter-screen for PG9 binders: binding control antibody PGV04. shares compounds with PG9 binder. TR-FRET PGV04 antibody-gp120 binding, biochemical. inhibition, % at 6.7 µM. 1,500 compounds, 95% hits. AID 651604; in the data active = inhibition above about 9.5%
Active calls of the source: *; i = inactive; / = no result given. An excerpt weighted towards active compounds, which were near 1.9% of everything screened.

SMILES | SKN-1 block | NR2E3 ag-1 | Rev-erbA mod | MT1-MMP act inh | PG9 binder | NR2E3 ag-2 | PG9 binder conf | PGV04 Ab binding
Cc1ccc(-c2cc(C(=O)NCc3cnn(C)c3)c3cc(Br)ccc3n2)cc1 | -3 | i | 14 | -3 | 11* | -22 | 7 | 58*
CCOC(=O)N1CCN(C(=O)c2ccc3c(=O)n(Cc4ccc(Cl)cc4)c(=S)[nH]c3c2)CC1 | 10 | -8 | 5 | -2 | 1 | -24 | / | /
COc1ccccc1NC(C)=O | -6 | -2 | -3 | 5 | 12* | 1 | 6 | 8
Cc1nn(-c2ccc(Cl)cc2)c(=O)c2ccccc12 | 12 | 0 | 4 | 5 | -1 | -61 | / | /
COC(=O)C1=C(C)N(Cc2ccc(C(F)(F)F)cc2)C(=NCc2cc(OC)c(OC)c(OC)c2)NC1c1cccc(Cl)c1 (stereo unspecified) | / | / | 8 | / | 0 | / | / | /
CC(C)CCN(C)[C@H]1C[C@H]2c3[nH]c4ccccc4c3CCN2C[C@H]1[C@H](C)O | / | / | -4 | / | 1 | / | / | /
O=C(COC(=O)c1ccccc1NC(=O)c1ccco1)Nc1ccc2c(c1)OCO2 | 19 | 0 | -1 | -1 | 11* | 4 | 9.2* | 12*
Cc1ccc(C(=O)C2=C(O)C(=O)N(Cc3cccnc3)C2c2ccc(Cl)cc2)o1 (stereo unspecified) | -20 | 18 | -1 | 3 | 19* | 7 | 27* | 36*
O=C(COC(=O)c1ccc(Cl)cc1O)Nc1cccnc1Cl | -6 | -1 | 3 | 0 | 1 | -43 | / | /
O=C(Cc1ccccc1)Nc1nnc(-c2cccs2)s1 | 1 | -7 | 9 | 12 | 12* | -58 | 19* | 31*
O=C(CCc1nc2ccccc2c(=O)[nH]1)OCc1ccc(-c2ccccc2)cc1 | -7 | 0 | 16 | -1 | 9.3* | -19 | 17* | 24*
CCCCN(C)C(=O)C1CCN(S(=O)(=O)c2ccc3[nH]c(=O)oc3c2)CC1 | / | / | -5 | / | / | / | / | /
Cn1cc(CNC(=O)c2cc(-c3ccccc3)nc3ccc(Br)cc23)cn1 | 1 | 16 | 13 | 3 | 11* | -17 | 14* | 20*
CCC(=O)N1c2ccc(S(=O)(=O)CCC(=O)NC3CCCC3)cc2CC1C (stereo unspecified) | -2 | 0 | 3 | -1 | 0 | -9 | / | /
COc1ccccc1C(=O)N1CCN(C(=O)[C@@H](Cc2ccccc2)NC(=O)[C@H]2O[C@@H](n3ccc(N)nc3=O)[C@H](O)[C@@H]2O)CC1 | / | / | 13 | / | -1 | / | / | /
O=C(Nc1ccc(Nc2cccnc2)cc1)c1c[nH]c2ccccc12 | / | / | 3 | / | -4 | / | / | /
COc1ccc2cc(CN(CC3COCCO3)S(=O)(=O)c3ccc(Cl)cc3)c(=O)[nH]c2c1 (stereo unspecified) | 6 | -1 | 2 | 0 | 24* | -45 | 26* | 31*
CCOc1ccccc1-c1nc(C(N)=O)c2[nH]c(=O)n(-c3ccccc3)c2n1 | -3 | 2 | -6 | 2 | 19* | 12 | 28* | 58*
O=C1CCC[C@H]2CC3(CC[C@]24CCCN14)OCCO3 | / | / | -1 | / | / | / | / | /
CCn1c(/C=C/c2cc[n+](C)cc2)nc2ccccc21 | -11 | 4 | 5 | -12 | 13* | -35 | 14* | 16*
O=S1(=O)c2ccc(N3CCSCC3)cc2Oc2ccccc2CN1Cc1cn(Cc2ccccc2C(F)(F)F)nn1 | / | / | 15 | / | / | / | / | /
CSc1ncccc1C(=O)OCC(=O)Nc1ccc(Cl)cn1 | 24 | / | -3 | 4 | 17* | -15 | 9.9* | 15*
COC(=O)Cc1nnn2c1[C@H](C)[C@H](C(C)(C)C)OCC2 | / | / | 1 | / | -2 | / | / | /
S=c1[nH]ccc2ccccc12 | 3 | / | -5 | -7 | 11* | -32 | 4 | 11*
COc1ccc(-c2cn3nc(SCC(=O)NC4CCCCC4)ccc3n2)cc1 | -1 | -1 | -2 | -1 | 33* | -144 | 62* | 75*
SMILES | SKN-1 block | NR2E3 ag-1 | Rev-erbA mod | MT1-MMP act inh | PG9 binder | NR2E3 ag-2 | PG9 binder conf | PGV04 Ab binding
Cc1nnc(NC(=O)c2ccc(-c3ccc(Cl)cc3)o2)s1 | 3 | -5 | 5 | 4 | 11* | -3 | 13* | 27*
CCSc1nc(-c2ccccc2)c(C#N)c(=O)[nH]1 | 5 | 14 | -2 | 2 | 9.5* | -17 | 15* | 21*
O=C1C=C(N2CCOCC2)c2cccc3cccc1c23 | 23 | / | -6 | 17 | -5 | 6 | / | /
CC(C)C[C@H]1COc2c(Cl)cccc2S(=O)(=O)N1Cc1cccc(Cl)c1 | / | / | 6 | / | -1 | / | / | /
CNc1nn(-c2cccc(Cl)c2)nc1N | 11 | -3 | 1 | 28 | 21* | -75 | 21* | 27*
Cc1ccc(C(=O)Nc2ccc(NC(=O)c3ccccc3Cl)c(C)c2)cc1 | -17 | / | 9 | 2 | 29* | -27 | 26* | 39*
Oc1ccc(C[C@H]2CN([C@@H](Cc3cccc(O)c3)CN3CCC[C@@H]3CN3C(=S)NC[C@@H]3Cc3ccccc3)C(=S)N2CC2CCCCC2)cc1 | 11 | / | 1 | -9 | 1 | 33 | / | /
FC(F)(F)c1cc(C(F)(F)F)c2ccc(N3CCN(c4ccc(Cl)cc4)CC3)nc2n1 | 13 | -2 | -6 | 5 | -2 | -14 | / | /
O=C(Cn1c(=O)c2cccn2c2ccccc21)NCCc1ccccc1 | -3 | 10 | 7 | -2 | 11* | 15 | 19* | 27*
COc1ccc(CC(=O)Nc2ccc(N3CCN(c4ccc(OC)cc4)CC3)c(C#N)c2)cc1 | -3 | 2 | 8 | 8 | 9.1* | -15 | 18* | 24*
Cc1nn(Cc2c(F)c(F)c(F)c(F)c2F)c(C)c1NC(=O)c1cccc(COc2ccccc2Cl)c1 | 10 | 2 | 0 | 0 | -2 | -186 | / | /
O=C1CC(c2ccc(F)cc2)Cc2nc(NCc3ccco3)ncc21 (stereo unspecified) | -20 | 3 | 6 | 5 | 9.4* | -6 | 18* | 23*
O=C(NCC1CCN(C(=O)C(=O)c2cccs2)CC1)c1ccc2ccccc2c1 | / | / | -1 | / | -2 | / | / | /
CCN(Cc1nc2cc(Cl)ccc2c(=O)[nH]1)C(=O)C1CC(=O)N(c2cccc3ccccc23)C1 (stereo unspecified) | 6 | 0 | -4 | -4 | 0 | -24 | / | /
